CHOP UPR activ = activators of apoptotic CHOP UPR arm, primary screen, cell-based, CHO-CHOP luciferase reporter, luminescence, uHTS; UPR activation; percent of tunicamycin response over DMSO baseline; activation, % at 10 µM; hit rate 0.34% among 330,000;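 active = at 10 µM dose, activation of 40% or more, normalized to positive control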;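 note: 100% = tunicamycin at 10 µg/mL and 0% = DMSO alone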
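System: CHO-CHOP luciferase reporter cell line; amount: 500 cells/well; buffer or medium: F12 medium containing 10% fetal bovine serum; incubation: 6 h compound exposure at 37 °C after overnight seeding; measured by: luciferase luminescence after 10 min with Steady-Glo reagent; evaluation: % reporter activation, DMSO baseline versus tunicamycin full activation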
CHOP inh = inhibitors of CHOP promoter induction, primary screen, cell-based, unfolded protein response, luciferase reporter; CHO-K1 CHOP-promoter luciferase, tunicamycin-induced, 15-18 h; inhibition, % at 10 µM; hit rate 3.8% among 220,000; AID 2732, 2010;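 active = compounds that reduced the stress-induced luciferase reporter signal by more than about 70% of percent inhibition, limit read from the data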;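 note: 0% = tunicamycin plus vehicle and 100% = wells without tunicamycin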
Beta2AR agonist = beta2AR agonists driving receptor internalization, primary screen, cell-based, FAP fluorogen, flow cytometry; response, % (concentration not given with the values); Am2.2-beta2AR cells; hit rate 0.43% among 340,000;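 active = response above a set limit, near 3 SD of response in nonfluorescent compounds, cut at about 42% in these data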
XBP1 UPR activ = activators of adaptive XBP1 UPR arm, primary screen, cell-based, CHO-XBP1 luciferase reporter, luminescence, uHTS; IRE1-XBP1 UPR activation; percent of tunicamycin response, DMSO as zero; activation, % at 20 µM; hit rate 0.33% among 330,000; AID 463104, 2010;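 active = versus positive control, 20 µM dose yields 30% or more activation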;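 note: 100% = tunicamycin at 10 µg/mL and 0% = DMSO only wells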
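assay system = CHO-XBP1 luciferase reporter cells | amount = 1000 cells/well | buffer or medium = F12 plus 10% FBS | compound dosing = single point, 20 µM final compound, 1% DMSO | incubation = 16-18 h cell attachment at 37 °C, then 6 h compound exposure | detection = Steady-Glo luminescence read | controls = tunicamycin 10 µg/mL and vehicle-only wells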
VLA-4 inh = inhibition in human VLA-4 binding assay, primary screen, VLA-4 allosteric modulator project, MLPCN library, flow cytometry, VLA-4 expressing cells; Integrin alpha-4 (Homo sapiens), P13612; ligand binding flow cytometry; inhibition, % (about 7 µM as worked out from the volumes in the protocol); hit rate 0.2% among 330,000; in the data active = inhibition above about 50%
CHOP inh conf = retest of CHOP induction inhibitors, confirmation, cell-based | AID 504437, 2011 | inhibition, % at 10 µM | hit rate 45% among 2,100 | CHO-CHOP promoter luciferase reporter, tunicamycin-induced, luminescence | shares compounds with CHOP inh;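 active = mean of three repeat readings of reporter signal inhibition above a set limit, cut at about 70% in these data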;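 note: 0% = tunicamycin plus vehicle and 100% = wells lacking tunicamycin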
* marks the source's active call; other numbers are inactive results; i = inactive; . = no result given. Many of the other results were omitted from the sample, so hits are more common in it than they were.

SMILES	CHOP UPR activ	CHOP inh	Beta2AR agonist	XBP1 UPR activ	VLA-4 inh	CHOP inh conf
CCCCC(CC)Cn1c2nc3ccccc3nc2c2c(=N)oc(C)nc21 (stereo unspecified)	.	106*	.	.	.	104*
O=C1c2[nH]nc(-c3ccccc3O)c2C(c2cccc(Cl)c2)N1Cc1ccco1 (stereo unspecified)	4	113*	16	0	7	113*
O=C(NCCCN1CCOCC1)c1ccccc1	0	31	-2	-1	1	.
O=C(Nc1cccc(F)c1)C1CCCN(S(=O)(=O)c2ccccc2)C1 (stereo unspecified)	1	.	-4	-6	-2	.
O=C(Cn1c(COc2ccccc2)nc2ccccc21)Nc1cc(Cl)cc(Cl)c1	6	109*	3	18	-2	32
CCCCn1c2nc3ccccc3nc2c2c(=N)oc(C)nc21	.	.	-17	.	.	.
CCn1c(=O)c2sccc2n(Cc2cc(C(=O)OC)ccc2OC)c1=O	1	.	10	5	8	.
Clc1ccccc1CN(Cc1ccccc1)c1ncnc2nc[nH]c12	0	107*	2	-1	-1	39
O=C(Nc1ccc([N+](=O)[O-])cc1)NN1CCCCCC1	.	.	-3	.	.	.
CCN(CC(=O)Nc1c(F)cccc1F)C(=O)CCNC(=O)c1ccc([N+](=O)[O-])cc1	1	.	-1	1	2	.
N#Cc1c(N)nc(-c2ccccc2)nc1-c1ccccc1	0	107*	-7	5	9	21
COc1ccccc1N(CC(=O)Nc1cccnc1)S(=O)(=O)c1ccccc1	-2	-33	1	1	13	.
CCN(CC)S(=O)(=O)c1ccc(-c2nnc(SCC(=O)N3CCOCC3)o2)cc1	0	-13	-17	-2	26	.
CCc1ccc(OCC(=O)NC(NC(=S)Nc2ccc(C)cc2C)C(Cl)(Cl)Cl)cc1 (stereo unspecified)	3	108*	-7	2	-4	113*
CN(CC(=O)O)S(=O)(=O)c1ccc(F)cc1	-1	-5	-3	-1	8	.
O=C(CCl)Nc1cccc(-c2cnc3ccccc3n2)c1	-1	.	-1	-4	-33	84*
CCOc1ccc(-c2[nH]ncc2Oc2cccc(OC)c2)c(O)c1	-1	107*	-1	-4	12	-7
CC(=O)Nc1ccc(C)c(NS(=O)(=O)c2cccc(C(F)(F)F)c2)c1	-1	12	0	1	2	.
Cc1ccn2c(=O)nc(SCC(=O)N3CCC(Cc4ccccc4)CC3)nc2c1	0	.	-3	-1	12	.
Cc1ccc(C(=O)NCC(=O)OC(C)C(=O)NC2CCCCC2C)cc1C (stereo unspecified)	2	.	5	-1	10	.
Cc1cc(Cl)ccc1NC(=O)CN1CCCC1	-1	.	-2	-5	-1	.
Cc1cc(C)cc(Cn2ncc(Cl)c(Cl)c2=O)c1	.	106*	.	.	26	-31
COc1ccc(S(=O)(=O)N2CCCC(C(=O)NC3CC3)C2)cc1Cl (stereo unspecified)	1	.	-4	0	1	.
Cc1ccc(-c2nc3cc(NS(=O)(=O)c4ccc(C)cc4)ccc3o2)cc1	0	105*	-2	1	.	80*
O=C(OCc1cnc(Cl)s1)c1ccccc1Cl	2	14	11	3	7	.
Cc1ccc2nc(/C(C#N)=C\c3ccc(Oc4ccc([N+](=O)[O-])cn4)cc3)[nH]c2c1	.	97*	20	.	-25	37
NC(=O)CC(NC(=O)c1ccccc1)c1ccc(N2CCN(c3ccccc3)CC2)c([N+](=O)[O-])c1 (stereo unspecified)	0	.	-8	1	2	.
Cc1ccc(-n2c(C)cc(/C=C3/SC(=O)N(CC(=O)N4CCOCC4)C3=O)c2C)nc1	5	-15	.	9	9	.

Assay outcomes deposited in PubChem by several laboratories.
